Screening data deposited in PubChem by several laboratories.
Hits are enriched below; roughly 5.5% of the tested compounds scored in any of these assays.
HSV replic up = HSV replication enhancement. maximum fold increase. HSV replication augmentation in cells, fold increase. 220,000 compounds, 0.005% hits; in the data active = maximum fold increase above about 1.5; tested in PC3 cells
STAT1 blocker = STAT1 signaling inhibition | NIH 3T3 STAT1-luciferase reporter, IFN-gamma, luminescence | inhibition, % at 5.5 µM | 200,000 compounds, 0.35% hits | AID 920;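 active = inhibition above a set limit, the mean inhibition across all tested compounds plus 3 SD, cut at about 34% in these data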
STAT3 blocker = inhibitors of IL-6 induced STAT3 signaling. 190,000 compounds, 0.89% hits. U3A cells, IL-6 STAT3-luciferase reporter, luminescence; host cell line lacks STAT1. AID 862. inhibition, % at 5.5 µM;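 active = inhibition above the mean inhibition across all screened compounds plus 3 SD, cut at about 44% in these data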
STAT3 activator = activators of IL-6 induced STAT3 signaling | U3A cells, IL-6 STAT3-luciferase reporter, luminescence; 100% = signal with IL-6 EC80 alone | activation (% of control), % at 5.6 µM | 190,000 compounds, 0.91% hits | AID 871;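 active = activation above the screen-wide mean of compound activation plus 3 SD, cut at about 130% in these data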
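Detection: reporter luminescence signal / Assay system: STAT1-lacking human U3A cells, STAT3 luciferase reporter / Incubation: compound pre-incubation 1 h before IL-6, then 6 h stimulation at 37 °C / Control set: IL-6-only high control / Read-out: % activation relative to IL-6 control / Probe or stimulus: Interleukin-6, 33 ng/mL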
Cl transport mod = modulators of human KCC2 chloride dependent transport; Q9H2X9; KCC2 cells, thallium flux FluoZin-2 fluorescence; B-score of Tl+ flux slope (higher = more flux/activation; lower = inhibition) at 10 µM; 190,000 compounds, 2.2% hits;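 active = thallium flux slope and its plate-corrected score both differing from the plate sample mean at a set confidence after two filtering rounds, in either direction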;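 also: slope of fluorescence scaled to starting intensity during 10 to 20 s after thallium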
Target sequence (Q9H2X9 whole entry, looked up): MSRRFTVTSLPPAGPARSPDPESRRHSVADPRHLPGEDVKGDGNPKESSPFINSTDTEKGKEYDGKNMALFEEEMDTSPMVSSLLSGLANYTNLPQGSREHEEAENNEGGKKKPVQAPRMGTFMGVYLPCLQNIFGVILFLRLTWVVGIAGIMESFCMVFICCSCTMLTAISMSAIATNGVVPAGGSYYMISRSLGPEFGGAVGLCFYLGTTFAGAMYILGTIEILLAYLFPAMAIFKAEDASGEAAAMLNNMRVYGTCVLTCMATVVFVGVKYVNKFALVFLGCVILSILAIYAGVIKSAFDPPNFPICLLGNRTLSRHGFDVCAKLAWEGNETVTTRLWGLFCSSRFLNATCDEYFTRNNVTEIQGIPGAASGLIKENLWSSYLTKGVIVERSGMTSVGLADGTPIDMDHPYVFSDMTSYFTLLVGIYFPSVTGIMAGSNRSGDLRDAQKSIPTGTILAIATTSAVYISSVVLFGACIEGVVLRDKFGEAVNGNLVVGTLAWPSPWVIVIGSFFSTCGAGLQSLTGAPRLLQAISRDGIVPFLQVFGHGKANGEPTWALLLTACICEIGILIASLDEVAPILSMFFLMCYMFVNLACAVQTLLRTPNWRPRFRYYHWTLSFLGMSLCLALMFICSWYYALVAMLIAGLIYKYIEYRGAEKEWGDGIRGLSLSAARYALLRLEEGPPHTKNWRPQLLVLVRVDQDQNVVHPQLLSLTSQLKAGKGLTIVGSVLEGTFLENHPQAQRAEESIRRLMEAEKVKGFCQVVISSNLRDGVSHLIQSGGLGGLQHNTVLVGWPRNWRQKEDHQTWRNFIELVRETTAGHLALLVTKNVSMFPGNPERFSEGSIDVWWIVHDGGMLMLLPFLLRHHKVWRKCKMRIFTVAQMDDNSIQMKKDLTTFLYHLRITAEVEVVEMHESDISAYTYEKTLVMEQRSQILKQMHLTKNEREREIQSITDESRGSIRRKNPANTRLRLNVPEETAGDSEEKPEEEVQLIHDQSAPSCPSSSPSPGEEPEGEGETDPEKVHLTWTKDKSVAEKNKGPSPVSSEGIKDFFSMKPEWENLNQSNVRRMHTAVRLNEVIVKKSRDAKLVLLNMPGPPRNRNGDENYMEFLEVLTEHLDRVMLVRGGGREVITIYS
STAT1 act = STAT1 signaling activation; NIH 3T3 STAT1-luciferase reporter, IFN-gamma, luminescence; 100% = IFN-gamma alone, no compound; activation (% of control), % at 5.5 µM; 200,000 compounds, 2.6% hits; AID 932;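 active = activation above the screen-wide mean activation plus 3 SD, cut at about 130% in these data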
Large screens that a line does not name were inactive.

COc1ccccc1N1CCN(C(c2cccs2)c2nnnn2C2CCCC2)CC1 (stereo unspecified)	none
Cc1nn(-c2ccccc2)c(N)c1N=Nc1cccnc1	STAT1 act 133
O=C(Nc1ccc(Cl)cc1Cl)C1=Cc2ccccc2OC1	STAT1 act 141
Cc1csc(Nc2ccc(C(=O)O)cc2)n1	none (no result: STAT1 blocker, STAT3 blocker, STAT3 activator, STAT1 act)
COc1ccc2sc(NC(=O)CC(C)C)nc2c1	STAT1 act 146
CC(=O)c1ccc(NC(=S)N2CC(C)CC(C)C2)cc1 (stereo unspecified)	none
CCC(=O)Nc1ccc2c(c1)C(=O)c1ccccc1C2=O	STAT1 act 148
COCCCNC(=O)COc1ccc(Br)cc1Cl	STAT1 act 139
Cc1csc(NC(=O)/C=C/c2ccco2)n1	STAT1 act 147
O=C(c1ccc2c(=O)n(C3CCCC3)c(=S)[nH]c2c1)N1CCc2ccccc21	Cl transport mod 17
Cc1ccccc1NC(=O)N1CCCC(c2nc(-c3ccc(F)cc3)no2)C1 (stereo unspecified)	none (no result: Cl transport mod)
Cc1ccc(/C=C/C(=O)c2nc3ccccc3[nH]2)cc1	none
Cc1ccc(C)c2[nH]c(=O)c(C(c3nnnn3C(C)(C)C)N3CC=C(c4ccc(F)cc4)CC3)cc12 (stereo unspecified)	STAT1 blocker 35
COc1ccc(/C(O)=C2/C(=O)C(=O)N(CCN3CCOCC3)C2c2ccccn2)cc1 (stereo unspecified)	STAT1 act 143
O=C(NCc1ccccn1)c1cc(-c2ccccc2)nc2ccccc12	none
COCCCn1c(SCC(=O)N2CCc3ccccc32)nnc1-c1ccoc1C	STAT3 activator 136
Cc1ccc(S(=O)(=O)N(C)C)cc1NS(=O)(=O)c1ccc(Cl)s1	none
O=C(NC(=S)Nc1ccc2cn[nH]c2c1)c1ccccc1	STAT1 act 147.5
O=C(CCl)N=c1sccn1Cc1cccc2ccccc12	STAT1 blocker 92, STAT3 blocker 81
CC(C)C[C@H](NC(=O)NCc1ccc(F)cc1)C(=O)O	none (no result: STAT1 blocker, STAT3 blocker, STAT3 activator, STAT1 act)
O=C(COC(=O)C1CCN(S(=O)(=O)c2ccccc2C(F)(F)F)CC1)NCc1ccc(F)cc1	none
Cc1ccc(Cn2nnc3c(=O)[nH]c(C(=O)NCc4ccco4)nc32)cc1	none
Cn1cc(Cl)c(C(=O)Nc2cccc(Cl)c2Cl)n1	none
O=C(/C=C/c1cccs1)Nc1cccc(NC(=O)/C=C/c2cccs2)n1	none
Cc1ccc(CNC(=O)CN(C)S(=O)(=O)c2cccs2)cc1	none
CC(=O)c1ccc(Nc2ccc(-c3ccccc3F)nn2)cc1	STAT1 act 142
CC1CCCC2(C1)NC(=S)c1c(sc3c1CCCC3)N2 (stereo unspecified)	Cl transport mod 53.9
CCC(=O)NC(=S)Nc1ccc(-c2nc3ccccc3s2)cc1	STAT1 act 142 (no result: Cl transport mod)
O=C(/C=C/c1ccco1)Nc1cccc2cccnc12	none
O=c1oc2cc(OCc3c(F)cccc3Cl)ccc2cc1-c1ccccn1	none
O=S(=O)([N-]c1nc2ccccc2nc1-[n+]1ccc(-c2ccncc2)cc1)c1ccccc1	STAT1 act 129
CCCCNC(=O)COC(=O)c1ccc(Cl)c(S(N)(=O)=O)c1	none
Cc1ccc(-n2ncc3c(SCc4ccccn4)ncnc32)c(C)c1	STAT1 act 136.7
Cc1ccccc1-c1nnc(-c2ccc(Br)cc2)o1	STAT1 act 150
O=C(Nc1ccc(-c2nc3ccccc3o2)cc1)C1CCCO1 (stereo unspecified)	STAT1 act 140
CCOC(=O)c1c(C)oc2c1c(C(c1cccnc1)N1CCOCC1)c(O)c1ccccc12 (stereo unspecified)	STAT3 activator 133 (no result: Cl transport mod)
COc1ccc(-c2csc3[nH]c(=S)n(-c4ccccc4)c(=O)c23)cc1OC	none
O=c1c2c(nc3cc(-c4cccc(F)c4)[nH]n13)CCC2	STAT1 act 130
CC(=O)N1CCN(C(=S)Nc2ccc(SC(F)F)cc2)CC1	none
c1ccc(Sc2ncnc3c2oc2ccccc23)nc1	STAT1 act 132
Cc1ccccc1-c1nnc(-c2ccccc2C)o1	STAT1 act 130
O=c1c(-c2cccc([N+](=O)[O-])c2)[n+]([O-])c2ccccc2n1O	none (no result: STAT1 blocker, STAT3 blocker, STAT3 activator, STAT1 act)
Cc1ccc(N=Nc2c(N)n(-c3ccccc3)[nH]c2=O)cc1	STAT1 act 139.0
CC1=Nc2ccccc2/C1=C/c1c(N)n2c(S(=O)(=O)CC(C)C)nsc2nc1=O	none
CN(C)c1cccc(C(=O)OCC(=O)N2CCc3ccccc3C2)c1	none
Cn1c(Sc2ccccc2Cl)c(C=O)c2ccccc21	none (no result: HSV replic up, Cl transport mod)
O=C(N/C(=C/c1cn(-c2ccccc2)nc1-c1ccccc1)C(=O)N1CCOCC1)c1ccc(Cl)cc1Cl	none
NC(=S)N=Nc1c(O)n(Cc2ccc(Br)cc2)c2ccccc12	none
O=C(c1ccc(COCC(F)(F)F)o1)N1CCCC1	none
CNS(=O)(=O)c1cccc(C(=O)OCC(=O)C23CC4CC(CC(C4)C2)C3)c1	none (no result: Cl transport mod)
Cc1cc(C(=O)Nc2ccc3c(c2)OCCO3)c(C)o1	STAT1 act 130 (no result: Cl transport mod)
O=c1c(-c2ccc(Cl)cc2)[n+]([O-])c2ccccc2n1O	Cl transport mod 9.6
Cc1cc(NC(=O)COC(=O)COc2cccc3c2OC(C)(C)C3)no1	none
CC(C)C(NC(=O)c1ccccc1)c1nnc(SCC(=O)Nc2nccs2)n1C (stereo unspecified)	none
C/C(=N\NC(=O)c1ccco1)c1cc2ccccc2o1	none
CC(C)CC(NC(N)=O)C(=O)NCCc1ccc(Cl)cc1Cl (stereo unspecified)	none
CCOC(=O)CC(=O)CSc1ncnc2c1cnn2-c1ccccc1	STAT1 act 143.0
COc1ccc(-c2nc3c(Br)c(N)c(Br)cc3o2)cc1	STAT3 activator 178, STAT1 act 135 (no result: HSV replic up)
O=C(C1CCCN(Cc2ccccc2Br)C1)N1CCCCC1 (stereo unspecified)	none (no result: Cl transport mod)
CS(=O)(=O)NCCSCc1ccccc1	none
CCCn1nc(C(=O)OCC(=O)Nc2cccc(OC)c2)c2ccccc2c1=O	none
CC1(C(=O)NC(=S)NNC(=O)c2ccncc2)CCCCC1	none
CC(=O)c1sc(NC(=O)c2cccc(C)c2)nc1C	STAT1 act 131
CC(C)n1c(-c2ccco2)csc1=Nc1cccnc1	STAT3 activator 135 (no result: Cl transport mod)
C/C(O)=C(/C#N)c1nc2ccccc2[nH]1	none
O=C(/C=C/c1ccc(Cl)cc1)NCCN1CCOCC1	none
Cc1cc(=O)oc2ccc(OC(C)C(=O)O)cc12 (stereo unspecified)	none
C=C(C)CN=C1NN=C(c2cc(C)n(-c3ccc(C)cc3)c2C)CS1	none
C(=N\Nc1nc(-c2ccccc2)cs1)/c1ccncc1	STAT1 act 149 (no result: Cl transport mod)
O=C(c1cc2cc(Br)ccc2o1)N1CCCCC1	STAT1 act 134
CC(C)NC(=O)c1ccc2c(=O)n(C3CCCC3)c(=S)[nH]c2c1	none
O=C(N/N=C/c1ccccc1Cl)c1[nH]c2ccc(Br)cc2c1-c1ccccc1	STAT3 activator 135
COc1ccc(NC(=O)c2cccs2)cc1	STAT1 act 140
O=C1c2ccccc2C(=O)N1CCSc1ccccc1	STAT1 act 138 (no result: Cl transport mod)
O=C(N/N=C/c1cccc(F)c1)c1csc2c1CCCC2	STAT1 act 142
COC(=O)C1=C(C)N2C(=O)CSC2=NC1c1ccc2c(c1)OCO2 (stereo unspecified)	none (no result: STAT1 blocker, STAT3 blocker, STAT3 activator, Cl transport mod, STAT1 act)
